In general, inhibition refers to the drop in the measured response relative to a control, in per cent.

Some of the results follow. Activity calls are given as the source filed them.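 The calls were made as follows: active = inhibition above about 80% in every replicate, not just on average (limit read from the data); inconclusive = at least half of replicates past the limit, but not all; inactive = fewer than half of replicates past the limit.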

A short description of this experiment: luminescence inhibition in constitutive-on V. harveyi, confirmation, counter-screen for LuxS inhibitor project, strain BB721, luminescence readout (AID 2727). Particulars: Vibrio harveyi BB721 luminescence, 9 h; at 7.5 µM; active compounds read high. The gist of the method: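 Times: compound exposure of bacteria for 9 h at 30 °C; System: Vibrio harveyi strain BB721 with quorum sensing permanently switched on; Quantity: starting culture density OD600 0.0005; Read-out: luminescence reduction; Buffer or medium: AB bacterial medium; Dosing: 45 nL per well from 10 mM compound stock.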
In general terms: A counterscreen serves to expose hits that act by an unwanted route or on another target.
For the compound `O=S(=O)(Nc1cccc(Oc2ccc(Cl)cc2)n1)c1ccc(F)cc1`, the inhibition is 99.6% (active).
For the compound `O=C1COc2ccc(S(=O)(=O)Nc3ccc(OC(F)(F)F)cc3)cc2N1`, the inhibition is 96.7% (active).
Turning to `COc1cccc(NC(=O)NCc2ccc(F)cc2)c1`, the inhibition is 94.6% (active).
Next, `Cc1nn(CC(=O)Nc2ccc(F)cc2)c(=O)c2ccccc12`: 98.5% (active); `O=C(COC(=O)C1CCCCC1)Nc1ccc([N+](=O)[O-])cc1`: 93.7% (active); `O=C(Cn1cnc2ccccc2c1=O)Nc1cccc(S(=O)(=O)N2CCCCC2)c1`: 85.6% (active).
`Cc1ccccc1C(=O)Nc1ccc(N2CCCCCC2)cc1`: the inhibition was 91.4% (active).
As to `Cc1cccc(CSc2ccc(-c3cccs3)nn2)c1`, the inhibition was 94.7% (active).
Take `Cc1ccsc1C(=O)OCC(=O)c1cc2ccccc2o1`: the inhibition is 95.1% (active).
Take `CC(C)(C)c1ccc(OC2=CS(=O)(=O)c3ccccc32)cc1`: the inhibition was 92.5% (active).
On to `CC(CNc1ccc([N+](=O)[O-])cc1)NC(=O)c1ccccc1Br` (stereo not drawn), for which the inhibition is -4.57% (inactive).
With `Cc1cc(CN(C)C(=O)c2cc(COc3ccc(C)c(C)c3)on2)n[nH]1`, the inhibition was 96% (active).
On to `COC(=O)C1CCN(C(=O)c2ccc3oc(Cc4ccc(Cl)cc4)nc3c2)CC1`, for which the inhibition is 95.6% (active).
Next, `O=C(COc1ncnc2ccccc12)NC(=O)NCc1ccccc1`: 95.7% (active).
Turning to `O=C(/C=C/c1ccc2c(c1)OCCO2)c1ccc(O)cc1`, the inhibition is 93.3% (active).
`O=C(c1cc(-c2cccc(O)c2)on1)N1CCc2ccccc2C1`: the inhibition was 93.6% (active).
As to `Cc1ccc(Cc2nc(-c3cccc(C)c3)no2)cc1`, the inhibition is 92.5% (active).
On to `Cc1ccccc1NC(=O)CCOc1ccccc1`, for which the inhibition was 90.7% (active).
Next, `Cc1ccc(Oc2cnn(-c3ccccc3)c(=O)c2Br)cc1`: 99.2% (active).
Regarding `S=C(NCc1ccc(Cl)cc1)NC1CCCCC1`, the inhibition is 94.1% (active).
Next, `O=C(/C=C/c1ccc2c(c1)OCO2)NCc1ccc(F)cc1`: 94% (active); `CC(=O)c1cccc(OCc2cc(C(=O)NC(C)Cc3cccnc3)no2)c1` (stereo not drawn): 92.4% (active); `O=C(Nc1ccc(F)c(Cl)c1)C1CCN(S(=O)(=O)c2cccnc2)CC1`: 97.7% (active).
`N/C(=N\OC(=O)CCc1ccccc1)c1cccnc1`: the inhibition is 91.1% (active).
Regarding `CN(Cc1cnccn1)C(=O)c1cc(COc2cccc(C(F)(F)F)c2)on1`, the inhibition was 96% (active).
On to `O=C(CCC(=O)c1cccs1)Nc1nc2ccccc2s1`, for which the inhibition was 97.5% (active).
Next, `COC(=O)c1ccc(SCc2ccccc2)nc1`: 96.4% (active).
In the case of `Cc1ccc(NC(=O)C2CC2c2ccccc2)cc1` (stereo not drawn), the inhibition is 94.8% (active).
Consider `CCOC(=O)c1nn(-c2cccc(C)c2)cc1C(=O)c1ccccc1`, for which the inhibition was 87.7% (active).
Consider `COc1ccc(/C(N)=N/OC(=O)Cc2ccccc2)cc1`, for which the inhibition is 93.6% (active).
In the case of `Cc1cc(C(=O)OCC(=O)Nc2ccc(F)c(F)c2)c(C)o1`, the inhibition is 97.5% (active).
`Cc1ccc(NS(=O)(=O)c2ccc3c(c2)NC(=O)CO3)cc1`: the inhibition was 92% (active).
As to `CCOc1ccc(/C=N/NC(N)=S)cc1`, the inhibition is 92.7% (active).

The values above are taken from PubChem BioAssay AID2727 (Broad Institute, 2010).
